Tests used:
HT-22 = assay: Inhibition of beta-amyloid peptide-induced mitochondrial permeability transition pore opening in mouse HT22 cells assessed as increase in green/red fluorescence ratio at 5 uM pre-incubated for 10 mins before Abeta peptide addition by JC-1 assay; format: cell-based; set-up: scale not given: the % may be the effect or the level left
How it was run: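 HT-22 mouse hippocampal cells (DMEM, 10% FBS, 37 °C, 5% CO2), 30,000/well seeded a day ahead; loaded with 7.5 μM JC-1 (final) in phenol red-free Opti-MEM for 1 h 15 min at 37 °C, PBS-washed. Compound 5 μM for 10 min, then Aβ1–42 5 μM. Fluorescence read hourly for 3 h, red ex/em 530/580, green 485/530; green/red ratio change relative to Aβ alone (100%).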

[1] = Toxicity against mouse HT22 cells assessed as cell viability at 5 uM after 24 hrs by MTT assay; format: cell-based, HT-22; details: read-out: Activity
How it was run: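 HT-22 cells, 5000/well, given compound at 5 μM without Aβ, 24 h at 37 °C. MTT added for 2 h at 37 °C, formazan dissolved in 10% Triton X-100/isopropanol with 0.1 M HCl for 1 h at room temperature; absorbance at 570 nm, vehicle-control values subtracted to derive viability.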

Compound | Activity (HT-22) [%] | viability at 24 h, 5 µM [1] [%]
Cc1ccc(NC(=O)Nc2cc3ncncc3cc2OCc2ccc(Cl)cc2)cc1 | 63 | –
O=C(Nc1cccc(Cl)c1)Nc1cc2ncncc2cc1OCc1ccccc1F | 51.4 | –
O=C(Nc1cccc(F)c1)Nc1cc2ncncc2cc1OCc1ccccc1 | 38 | 100
Cc1ccc(NC(=O)Nc2cc3ncncc3cc2OCc2ccccc2Cl)cc1 | 54.7 | –
Cc1ccc(NC(=O)Nc2cc3ncncc3cc2OCc2ccccc2F)cc1 | 26.7 | 131
O=C(Nc1cccc(F)c1)Nc1cc2ncncc2cc1OCc1ccc(F)cc1 | 61.5 | –
O=C(Nc1ccc(C(F)(F)F)cc1)Nc1cc2ncncc2cc1OCc1ccccc1F | 68.6 | –
O=C(Nc1cccc(Cl)c1)Nc1cc2ncncc2cc1OCc1ccc(Cl)cc1 | 64 | –
O=C(Nc1cccc(F)c1)Nc1cc2ncncc2cc1OCc1ccccc1F | 56.9 | –
O=C(Nc1ccc(Cl)c(Cl)c1)Nc1cc2ncncc2cc1OCc1ccc(Cl)cc1 | 91 | –
O=C(Nc1cc2ncncc2cc1OCc1ccccc1)Nc1cccc2ccccc12 | 76 | –
O=C(Nc1cccc(F)c1)Nc1cc2ncncc2cc1OCc1cccc(F)c1 | 27 | 104
Cc1ccc(NC(=O)Nc2cc3ncncc3cc2OCc2ccccc2)cc1 | 154 | –
Cc1ccc(NC(=O)Nc2cc3ncncc3cc2OCc2cccc(F)c2)cc1 | 81 | –
O=C(Nc1cc2ncncc2cc1OCc1ccccc1F)Nc1cccc2ccccc12 | 39.4 | 83
O=C(Nc1ccc(Cl)c(Cl)c1)Nc1cc2ncncc2cc1OCc1ccccc1 | 73 | –
O=C(Nc1ccccc1F)Nc1cc2ncncc2cc1OCc1ccc(Cl)cc1 | 24 | 102
O=C(Nc1cccc(Cl)c1)Nc1cc2ncncc2cc1OCc1ccc(F)cc1 | 67.9 | –
O=C(Nc1ccc(C(F)(F)F)cc1)Nc1cc2ncncc2cc1OCc1ccc(Cl)cc1 | 48 | –
O=C(Nc1ccccc1F)Nc1cc2ncncc2cc1OCc1ccc(F)cc1 | 80.3 | –
O=C(Nc1ccccc1F)Nc1cc2ncncc2cc1OCc1ccccc1Cl | 31 | 101
O=C(Nc1cccc(F)c1)Nc1cc2ncncc2cc1OCc1ccc(Cl)cc1 | 29 | 100
O=C(Nc1ccc(C(F)(F)F)cc1)Nc1cc2ncncc2cc1OCc1ccc(F)cc1 | 81 | –
O=C(Nc1ccc(Cl)c(Cl)c1)Nc1cc2ncncc2cc1OCc1ccc(F)cc1 | 155 | –
Cc1ccc(NC(=O)Nc2cc3ncncc3cc2OCc2ccc(F)cc2)cc1 | 99.2 | –

Source: ChEMBL document CHEMBL3351742, “Novel quinazoline-urea analogues as modulators for Aβ-induced mitochondrial dysfunction: design, synthesis, and molecular docking study” (Eur J Med Chem, 2014)
